pEC50: −log10 of the molar value.
Key:
Rattus norvegicus [1] = experiment: Reduction of food intake in Sprague-Dawley rat at 25 umol/kg, po after 2 hrs relative to control; assay type: functional
In short: (§1)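 Male Sprague-Dawley rats, caged singly, kept 2 weeks on a reverse light cycle, freely fed, eight per group. Oral gavage of vehicle or compound 1 h before the dark cycle. Food intake measured 2 h postdose and compared with vehicle control.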

Rattus norvegicus [2] = experiment: Reduction of food intake in Sprague-Dawley rat at 50 umol/kg, po after 2 hrs relative to control; assay type: functional; in short: as §1
Rattus norvegicus [3] = experiment: Reduction of food intake in Sprague-Dawley rat at 12.5 umol/kg, po after 2 hrs relative to control; assay type: functional; in short: as §1
Rattus norvegicus [4] = experiment: Reduction of food intake in Sprague-Dawley rat at 100 umol/kg, po after 2 hrs relative to control; assay type: functional; in short: as §1
[5] = target: 5-hydroxytryptamine receptor 2A (Homo sapiens, UniProt P28223); experiment: Agonist activity at human 5HT2A receptor expressed in HEK293 cells assessed as intracellular IP3 accumulation; assay type: functional, cell-based
In short: (§2)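 Functional agonist assay read out as [3H]phosphoinositol turnover; potency expressed as pEC50.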

Homo sapiens = organism: Homo sapiens; experiment: Selectivity ratio of pEC50 for human 5HT2B to pEC50 for human 5HT2C
[6] = target: Serotonin 2 receptors; 5-HT2a & 5-HT2c (Homo sapiens) (UniProt P28223+P28335); experiment: Selectivity ratio of pEC50 for human 5HT2A to pEC50 for human 5HT2C
[7] = target: T1, 5-hydroxytryptamine receptor 2C (Homo sapiens, UniProt P28335); experiment: Agonist activity at human 5HT2C receptor expressed in HEK293 cells assessed as intracellular IP3 accumulation; assay type: functional, cell-based; in short: as §2
T1 sequence (P28335 whole entry): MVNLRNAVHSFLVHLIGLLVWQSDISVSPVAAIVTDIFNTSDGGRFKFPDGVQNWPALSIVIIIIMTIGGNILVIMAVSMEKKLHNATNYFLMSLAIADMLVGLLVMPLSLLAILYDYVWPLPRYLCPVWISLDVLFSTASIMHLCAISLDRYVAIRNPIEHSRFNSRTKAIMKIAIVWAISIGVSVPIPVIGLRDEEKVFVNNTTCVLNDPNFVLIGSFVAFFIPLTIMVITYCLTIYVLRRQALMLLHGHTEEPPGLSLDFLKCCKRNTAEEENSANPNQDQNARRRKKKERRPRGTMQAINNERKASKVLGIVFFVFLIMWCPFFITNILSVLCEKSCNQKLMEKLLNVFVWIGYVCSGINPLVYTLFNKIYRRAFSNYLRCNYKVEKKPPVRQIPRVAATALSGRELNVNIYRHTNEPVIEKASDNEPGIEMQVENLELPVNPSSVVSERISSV

[8] = target: 5-hydroxytryptamine receptor 2B (Homo sapiens, UniProt P41595); experiment: Agonist activity at human 5HT2B receptor expressed in HEK293 cells assessed as intracellular IP3 accumulation; assay type: functional, cell-based; in short: as §2
[9] = Tmax in Sprague-Dawley rat at 10 mg/kg, po; assay type: ADME, organism-based; set-up: dose 10 mg/kg, route oral; details: in vivo
[10] = Clearance in Sprague-Dawley rat at 5 mg/kg, iv; assay type: ADME, organism-based; set-up: dose 5 mg/kg, route intravenous; details: in vivo
[11] = Cmax in Sprague-Dawley rat at 10 mg/kg, po; assay type: ADME, organism-based; set-up: dose 10 mg/kg, route oral; details: in vivo
[12] = AUC (0-infinity) in Sprague-Dawley rat at 10 mg/kg, po; assay type: ADME, organism-based; set-up: time infinity, dose 10 mg/kg, route oral; details: plasma
[13] = Oral bioavailability in Sprague-Dawley rat at 10 mg/kg; assay type: ADME, organism-based; details: in vivo
Rattus norvegicus [14] = organism: Rattus norvegicus; experiment: Reduction of food intake in Sprague-Dawley rat after 6 hrs relative to control; assay type: functional
In short: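 Male Sprague-Dawley rats, individually caged after 2 weeks on a reverse light cycle, freely fed, eight per group. Dosed by oral gavage 1 h before the dark cycle. Food intake measured 6 h postdose versus vehicle-treated rats.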

Rattus norvegicus [15] = experiment: Reduction of body weight in Sprague-Dawley rat at 18 mg/kg, po, bid after 28 days relative to control; assay type: functional; set-up: scale not given: the % may be the effect or the level left
In short: (§3)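 Adult male Sprague-Dawley rats (250–400 g), caged separately with free access to food and water. Oral gavage of vehicle or drug for 28 days, with arms of 9, 18 and 36 mg/kg twice daily and 18 mg/kg once daily. Daily food intake and body weight recorded and compared with vehicle control.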

Rattus norvegicus [16] = experiment: Reduction of body weight in Sprague-Dawley rat at 18 mg/kg, po, qd after 28 days relative to control; assay type: functional; set-up: scale not given: the % may be the effect or the level left; in short: as §3
Rattus norvegicus [17] = experiment: Reduction of body weight in Sprague-Dawley rat at 9 mg/kg, po, bid after 28 days relative to control; assay type: functional; set-up: scale not given: the % may be the effect or the level left; in short: as §3
[18] = AUC (0-infinity) in Sprague-Dawley rat at 5 mg/kg, iv; assay type: ADME, organism-based; set-up: time infinity, dose 5 mg/kg, route intravenous; details: plasma
[19] = Volume of distribution at steady state in Sprague-Dawley rat at 5 mg/kg, iv; assay type: ADME, organism-based; set-up: dose 5 mg/kg, route intravenous; details: in vivo, read-out: Vdss
[20] = Half life in Sprague-Dawley rat at 5 mg/kg, iv; assay type: ADME, organism-based; set-up: dose 5 mg/kg, route intravenous; details: in vivo
Rattus norvegicus [21] = experiment: Reduction of body weight in Sprague-Dawley rat at 36 mg/kg, po, bid after 28 days relative to control; assay type: functional; set-up: scale not given: the % may be the effect or the level left; in short: as §3
[22] = Half life in Sprague-Dawley rat at 10 mg/kg, po; assay type: ADME, organism-based; set-up: dose 10 mg/kg, route oral; details: in vivo

5-hydroxytryptamine receptor 2A, sequence (P28223 whole entry): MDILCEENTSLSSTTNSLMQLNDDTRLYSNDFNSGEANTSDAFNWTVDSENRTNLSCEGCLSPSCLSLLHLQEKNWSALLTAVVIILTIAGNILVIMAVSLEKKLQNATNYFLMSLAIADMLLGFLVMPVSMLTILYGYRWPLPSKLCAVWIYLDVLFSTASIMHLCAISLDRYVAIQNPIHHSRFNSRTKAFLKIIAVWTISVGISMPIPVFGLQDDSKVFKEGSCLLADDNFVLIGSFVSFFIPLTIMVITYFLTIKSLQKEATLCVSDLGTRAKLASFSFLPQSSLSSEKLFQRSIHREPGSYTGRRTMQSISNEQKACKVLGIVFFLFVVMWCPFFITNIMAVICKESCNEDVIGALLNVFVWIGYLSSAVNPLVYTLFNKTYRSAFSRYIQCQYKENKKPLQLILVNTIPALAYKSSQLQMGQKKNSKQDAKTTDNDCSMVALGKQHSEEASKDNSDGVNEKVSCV
Serotonin 2 receptors; 5-HT2a & 5-HT2c (Homo sapiens), sequence (P28223 whole entry, looked up, one chain of several): as the sequence (P28223 whole entry) above
5-hydroxytryptamine receptor 2B, sequence (P41595 whole entry): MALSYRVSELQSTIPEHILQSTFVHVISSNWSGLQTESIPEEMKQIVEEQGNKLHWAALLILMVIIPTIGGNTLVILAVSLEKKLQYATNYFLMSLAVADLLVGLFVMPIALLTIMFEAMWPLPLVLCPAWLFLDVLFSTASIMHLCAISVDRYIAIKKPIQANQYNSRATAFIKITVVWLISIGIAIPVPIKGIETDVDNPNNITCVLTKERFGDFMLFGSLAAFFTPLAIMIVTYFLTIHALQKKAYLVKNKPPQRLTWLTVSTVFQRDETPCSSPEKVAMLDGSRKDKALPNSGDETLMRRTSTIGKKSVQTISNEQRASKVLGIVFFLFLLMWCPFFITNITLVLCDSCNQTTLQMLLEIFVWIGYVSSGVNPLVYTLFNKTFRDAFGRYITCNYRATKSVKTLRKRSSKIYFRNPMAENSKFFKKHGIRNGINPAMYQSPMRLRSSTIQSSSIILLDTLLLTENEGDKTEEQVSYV

C[C@@H]1CNCCc2ccc(Cl)cc21
inhibition in vivo at 25 µmol/kg (Rattus norvegicus [1]): 26% | inhibition in vivo at 50 µmol/kg (Rattus norvegicus [2]): 41% | inhibition in vivo at 12.5 µmol/kg (Rattus norvegicus [3]): 7% | inhibition in vivo at 100 µmol/kg (Rattus norvegicus [4]): 73%

Clc1ccc2c(c1)CCNCC2
pEC50 [5]: 7.00 | inhibition in vivo at 25 µmol/kg (Rattus norvegicus [1]): 63% | inhibition in vivo at 50 µmol/kg (Rattus norvegicus [2]): 68% | Selectivity ratio (Homo sapiens): 1.9 | Selectivity ratio [6]: 0.9 | inhibition in vivo at 100 µmol/kg (Rattus norvegicus [4]): 85% | pEC50 [7]: 7.90

C[C@@H]1CNCCc2ccc(Cl)c(Cl)c21
pEC50 [5]: 6.90 | inhibition in vivo at 25 µmol/kg (Rattus norvegicus [1]): 19% | inhibition in vivo at 50 µmol/kg (Rattus norvegicus [2]): 41% | Selectivity ratio (Homo sapiens): 2.6 | Selectivity ratio [6]: 1.6 | inhibition in vivo at 100 µmol/kg (Rattus norvegicus [4]): 69% | pEC50 [8]: 5.90 | pEC50 [7]: 8.50

C[C@H]1CNCCc2cc(Cl)c(Cl)cc21
pEC50 [5]: 8.00 | inhibition in vivo at 25 µmol/kg (Rattus norvegicus [1]): 16% | inhibition in vivo at 50 µmol/kg (Rattus norvegicus [2]): 40% | Selectivity ratio (Homo sapiens): 1 | Selectivity ratio [6]: 0.4 | inhibition in vivo at 100 µmol/kg (Rattus norvegicus [4]): 66% | pEC50 [8]: 7.40 | pEC50 [7]: 8.40

C[C@@H]1CNCCc2cc(Cl)c(Cl)cc21
pEC50 [5]: 7.00 | inhibition in vivo at 25 µmol/kg (Rattus norvegicus [1]): 54% | inhibition in vivo at 50 µmol/kg (Rattus norvegicus [2]): 58% | Selectivity ratio (Homo sapiens): 1.5 | Selectivity ratio [6]: 1.1 | inhibition in vivo at 100 µmol/kg (Rattus norvegicus [4]): 74% | pEC50 [8]: 6.60 | pEC50 [7]: 8.10

C[C@H]1CNCCc2ccc(C(F)(F)F)cc21
pEC50 [5]: 6.90 | inhibition in vivo at 25 µmol/kg (Rattus norvegicus [1]): 22% | inhibition in vivo at 50 µmol/kg (Rattus norvegicus [2]): 41% | inhibition in vivo at 12.5 µmol/kg (Rattus norvegicus [3]): 14% | Selectivity ratio (Homo sapiens): 1.8 | Selectivity ratio [6]: 1.2 | pEC50 [8]: 6.30 | pEC50 [7]: 8.10

C[C@@H]1CNCCc2ccc(C(F)(F)F)cc21
pEC50 [5]: 7.00 | inhibition in vivo at 25 µmol/kg (Rattus norvegicus [1]): 18% | inhibition in vivo at 50 µmol/kg (Rattus norvegicus [2]): 45% | inhibition in vivo at 12.5 µmol/kg (Rattus norvegicus [3]): 16% | Selectivity ratio (Homo sapiens): 1.9 | Selectivity ratio [6]: 1 | pEC50 [8]: 6.10 | pEC50 [7]: 8.00

CC1CNCCc2cc(Cl)c(Cl)cc21 (racemic)
pEC50 [5]: 7.70 | inhibition in vivo at 25 µmol/kg (Rattus norvegicus [1]): 33% | inhibition in vivo at 50 µmol/kg (Rattus norvegicus [2]): 44% | Selectivity ratio (Homo sapiens): 1.1 | Selectivity ratio [6]: 0.7 | inhibition in vivo at 100 µmol/kg (Rattus norvegicus [4]): 60% | pEC50 [8]: 7.30

CC1CNCCc2ccc(Cl)cc21 (racemic)
inhibition in vivo at 25 µmol/kg (Rattus norvegicus [1]): 52% | inhibition in vivo at 50 µmol/kg (Rattus norvegicus [2]): 62% | inhibition in vivo at 100 µmol/kg (Rattus norvegicus [4]): 81%

CC1CNCCc2cc(Cl)ccc21 (racemic)
pEC50 [5]: 6.80 | Selectivity ratio (Homo sapiens): 1.3 | Selectivity ratio [6]: 0.8 | pEC50 [8]: 6.30 | pEC50 [7]: 7.60

COc1cc2c(cc1Cl)C(C)CNCC2 (racemic)
pEC50 [5]: 7.20 | inhibition in vivo at 25 µmol/kg (Rattus norvegicus [1]): 38% | inhibition in vivo at 50 µmol/kg (Rattus norvegicus [2]): 52% | inhibition in vivo at 100 µmol/kg (Rattus norvegicus [4]): 71% | pEC50 [8]: 7.20 | pEC50 [7]: 8.10

CC1CNCCc2cc(F)c(Cl)cc21 (racemic)
pEC50 [5]: 7.20 | inhibition in vivo at 25 µmol/kg (Rattus norvegicus [1]): 30% | inhibition in vivo at 50 µmol/kg (Rattus norvegicus [2]): 41% | Selectivity ratio (Homo sapiens): 1.7 | Selectivity ratio [6]: 1 | inhibition in vivo at 100 µmol/kg (Rattus norvegicus [4]): 58% | pEC50 [8]: 6.50 | pEC50 [7]: 8.20

CC1CNCCc2ccc(Br)cc21 (racemic)
pEC50 [5]: 6.30 | Selectivity ratio (Homo sapiens): 2.3 | Selectivity ratio [6]: 1.7 | pEC50 [8]: 5.70 | pEC50 [7]: 8.00

COc1cc2c(cc1Cl)C(C)CNCC2 (single isomer, unassigned; form 1)
pEC50 [5]: 6.70 | inhibition in vivo at 25 µmol/kg (Rattus norvegicus [1]): 32% | inhibition in vivo at 50 µmol/kg (Rattus norvegicus [2]): 36% | inhibition in vivo at 100 µmol/kg (Rattus norvegicus [4]): 43% | pEC50 [8]: 6.40 | pEC50 [7]: 8.10

COc1cc2c(cc1Cl)C(C)CNCC2 (single isomer, unassigned; form 2)
pEC50 [5]: 7.50 | inhibition in vivo at 25 µmol/kg (Rattus norvegicus [1]): 60% | inhibition in vivo at 50 µmol/kg (Rattus norvegicus [2]): 66% | inhibition in vivo at 100 µmol/kg (Rattus norvegicus [4]): 77% | pEC50 [8]: 7.40 | pEC50 [7]: 8.20

C[C@H]1CNCCc2ccc(Cl)cc21 [LORCASERIN]
inhibition in vivo at 25 µmol/kg (Rattus norvegicus [1]): 58% | Tmax [9]: 0.5 h | clearance [10]: 102 mL/min/kg | Cmax [11]: 260 ng/mL | inhibition in vivo at 50 µmol/kg (Rattus norvegicus [2]): 77% | inhibition in vivo at 12.5 µmol/kg (Rattus norvegicus [3]): 34% | AUC(0-inf) [12]: 1400 ng·h/mL | bioavailability [13]: 86% | ED50 (Rattus norvegicus [14]): 18 mg/kg | Activity (Rattus norvegicus [15]): 14.03% | Activity (Rattus norvegicus [16]): 17.02% | Activity (Rattus norvegicus [17]): 15.75% | AUC(0-inf) [18]: 800 ng·h/mL | Vd [19]: 18 L/kg | half-life [20]: 3.1 h | Activity (Rattus norvegicus [21]): 8.5% | inhibition in vivo at 100 µmol/kg (Rattus norvegicus [4]): 82% | half-life [22]: 3.7 h

C[C@H](N)Cc1cccc(C(F)(F)F)c1 [NORDEXFENFLURAMINE]
pEC50 [5]: 6.70 | Selectivity ratio (Homo sapiens): -0.2 | Selectivity ratio [6]: 0.9 | pEC50 [8]: 7.80 | pEC50 [7]: 7.60
